Experimental data as given in ChEMBL document CHEMBL1157704, “Potent activity against K562 cells by polyamide-seco-CBI conjugates targeting histone H4 genes” (Bioorg Med Chem, 2010).

Columns and labels:
K562 [1] = assay: Effect on PSMB6 gene expression in human K562 cells assessed as change in mRNA transcript expression at 10 nM after 48 hrs by DNA microarray analysis relative to control; assay type: functional
Method in brief: (§1)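 K562 CML cells (b3a2 Bcr-Abl) in standard ATCC-recommended culture, exposed once to 10 nM conjugate and harvested at 48 h. Untreated controls were also collected at 48 h. Transcripts were profiled on Human Gene 1.0 ST whole-genome oligonucleotide arrays, and each treated level was expressed relative to the untreated control, with a cutoff of at least twofold change.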

K562 [2] = assay: Effect on HIST1H1D gene expression in human K562 cells assessed as change in mRNA transcript expression at 10 nM after 48 hrs by DNA microarray analysis relative to control; assay type: functional
Method in brief: (§2)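 Transcripts were profiled on Affymetrix GeneChip Human Gene 1.0 ST arrays in K562 cells treated at 10 nM. Treated cells were collected at 6, 12, 24 and 48 h; untreated controls were collected at 48 h. Transcripts changed at least twofold versus control were scored.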

K562 [3] = assay: Effect on HIST1H1C gene expression in human K562 cells assessed as change in mRNA transcript expression at 10 nM after 48 hrs by DNA microarray analysis relative to control; assay type: functional; method in brief: as §2
K562 [4] = assay: Effect on EXOC6B gene expression in human K562 cells assessed as change in mRNA transcript expression at 10 nM after 48 hrs by DNA microarray analysis relative to control; assay type: functional; method in brief: as §2
K562 [5] = assay: Effect on DIAPH2 gene expression in human K562 cells assessed as change in mRNA transcript expression at 10 nM after 48 hrs by DNA microarray analysis relative to control; assay type: functional; method in brief: as §2
K562 [6] = assay: Effect on FERMT2 gene expression in human K562 cells assessed as change in mRNA transcript expression at 10 nM after 48 hrs by DNA microarray analysis relative to control; assay type: functional; method in brief: as §2
K562 [7] = assay: Effect on PITPNC1 gene expression in human K562 cells assessed as change in mRNA transcript expression at 10 nM after 48 hrs by DNA microarray analysis relative to control; assay type: functional; method in brief: as §1
K562 [8] = assay: Effect on THBS1 gene expression in human K562 cells assessed as change in mRNA transcript expression at 10 nM after 48 hrs by DNA microarray analysis relative to control; assay type: functional
Method in brief: (§3)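 K562 CML cells (b3a2 Bcr-Abl) kept under standard culture conditions were exposed to 10 nM conjugate and harvested at 6, 12, 24 and 48 h. Untreated controls were harvested at 48 h. Whole-transcript oligonucleotide microarray profiling was done, and changes of at least twofold versus control were scored.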

K562 [9] = assay: Cytotoxicity against human K562 cells by MTS assay; assay type: functional, cell-based
Method in brief: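 Proliferation of K562 cells (ATCC, standard culture) was read as mitochondrial conversion of the MTS tetrazolium to formazan, using the CellTiter 96 Aqueous One reagent. EC50 was derived from these readings.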

K562 [10] = assay: Induction of apoptosis in human K562 cells assessed as early apoptotic cells at 125 nM after 48 hrs by annexin-V FITC and propidium iodide staining-based FACS analysis; assay type: functional
Method in brief: (§4)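 K562 cells were exposed to conjugate in culture medium for 48 h, then stained with annexin V-FITC plus propidium iodide. Cell populations were quantified by flow cytometry.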

K562 [11] = assay: Induction of apoptosis in human K562 cells assessed as non-viable necrotic cells at 125 nM after 48 hrs by annexin-V FITC and propidium iodide staining-based FACS analysis; assay type: functional; method in brief: as §4
K562 [12] = assay: Induction of apoptosis in human K562 cells assessed as early apoptotic cells at 250 nM after 48 hrs by annexin-V FITC and propidium iodide staining-based FACS analysis; assay type: functional
Method in brief: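 Treated K562 cells […] stained with Annexin V-FITC/propidium iodide. Apoptosis was scored by two-dimensional flow cytometry at a core FACS facility.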

K562 [13] = assay: Effect on HIST1H4D gene expression in human K562 cells assessed as down-regulation of mRNA transcript expression at 10 nM after 48 hrs by DNA microarray analysis relative to control; assay type: functional; method in brief: as §2
K562 [14] = assay: Effect on TXNIP gene expression in human K562 cells assessed as change in mRNA transcript expression at 10 nM after 48 hrs by DNA microarray analysis relative to control; assay type: functional; method in brief: as §3
K562 [15] = assay: Effect on S100A4 gene expression in human K562 cells assessed as change in mRNA transcript expression at 10 nM after 48 hrs by DNA microarray analysis relative to control; assay type: functional; method in brief: as §1
K562 [16] = assay: Effect on PLA2G6 gene expression in human K562 cells assessed as change in mRNA transcript expression at 10 nM after 48 hrs by DNA microarray analysis relative to control; assay type: functional; method in brief: as §1
K562 [17] = assay: Effect on CREB3L1 gene expression in human K562 cells assessed as change in mRNA transcript expression at 10 nM after 48 hrs by DNA microarray analysis relative to control; assay type: functional; method in brief: as §2
K562 [18] = assay: Effect on INPP1 gene expression in human K562 cells assessed as change in mRNA transcript expression at 10 nM after 48 hrs by DNA microarray analysis relative to control; assay type: functional; method in brief: as §1
K562 [19] = assay: Effect on LOC10012 gene expression in human K562 cells assessed as change in mRNA transcript expression at 10 nM after 48 hrs by DNA microarray analysis relative to control; assay type: functional; method in brief: as §1
K562 [20] = assay: Effect on PRG2 gene expression in human K562 cells assessed as change in mRNA transcript expression at 10 nM after 48 hrs by DNA microarray analysis relative to control; assay type: functional; method in brief: as §1
K562 [21] = assay: Effect on TCN1 gene expression in human K562 cells assessed as change in mRNA transcript expression at 10 nM after 48 hrs by DNA microarray analysis relative to control; assay type: functional; method in brief: as §1
K562 [22] = assay: Effect on HIST2H2B gene expression in human K562 cells assessed as change in mRNA transcript expression at 10 nM after 48 hrs by DNA microarray analysis relative to control; assay type: functional; method in brief: as §1
K562 [23] = assay: Effect on STAG1 gene expression in human K562 cells assessed as change in mRNA transcript expression at 10 nM after 48 hrs by DNA microarray analysis relative to control; assay type: functional; method in brief: as §1
K562 [24] = assay: Effect on HIST2H2AA gene expression in human K562 cells assessed as change in mRNA transcript expression at 10 nM after 48 hrs by DNA microarray analysis relative to control; assay type: functional; method in brief: as §1
K562 [25] = assay: Effect on HSPA1B gene expression in human K562 cells assessed as change in mRNA transcript expression at 10 nM after 48 hrs by DNA microarray analysis relative to control; assay type: functional; method in brief: as §1
K562 [26] = assay: Effect on MRPS28 gene expression in human K562 cells assessed as change in mRNA transcript expression at 10 nM after 48 hrs by DNA microarray analysis relative to control; assay type: functional; method in brief: as §1
K562 [27] = assay: Effect on LOC85391 gene expression in human K562 cells assessed as change in mRNA transcript expression at 10 nM after 48 hrs by DNA microarray analysis relative to control; assay type: functional; method in brief: as §1
K562 [28] = assay: Effect on TOMM22 gene expression in human K562 cells assessed as change in mRNA transcript expression at 10 nM after 48 hrs by DNA microarray analysis relative to control; assay type: functional; method in brief: as §3

In the case of `CC(=O)Nc1cn(C)c(C(=O)Nc2cn(C)c(C(=O)NCCC(=O)Nc3cn(C)c(C(=O)NCCCC(=O)Nc4cc(C(=O)Nc5cn(C)c(C(=O)Nc6ccc7[nH]c(C(=O)N8CC(CCl)c9c8cc(O)c8ccccc98)cc7c6)n5)n(C)c4)n3)n2)n1` (stereo not drawn), the “fold change (FC)” value (K562 [1]) is reported as “>=2”, the “fold change (FC)” value (K562 [2]) is reported as “>=2” and the “fold change (FC)” value (K562 [3]) is reported as “>=2”. For the same compound, the “fold change (FC)” value (K562 [4]) was “>=2”, the “fold change (FC)” value (K562 [5]) was “>=2” and the “fold change (FC)” value (K562 [6]) was “>=2”. For the same compound, the “fold change (FC)” value (K562 [7]) was “>=2”, the “fold change (FC)” value (K562 [8]) was “>=2” and the EC50 (K562 [9]) was 97 nM. The Activity (K562 [10]) was 8.41%, the Activity (K562 [11]) was 2.07% and the Activity (K562 [12]) was 17.1%. For the same compound, the “fold change (FC)” value (K562 [13]) was 2.43, the “fold change (FC)” value (K562 [14]) was “>=2” and the “fold change (FC)” value (K562 [15]) was “>=2”. For the same compound, the “fold change (FC)” value (K562 [16]) was “>=2”, the “fold change (FC)” value (K562 [17]) was “>=2” and the “fold change (FC)” value (K562 [18]) was “>=2”. For the same compound, the “fold change (FC)” value (K562 [19]) was “>=2”, the “fold change (FC)” value (K562 [20]) was “>=2” and the “fold change (FC)” value (K562 [21]) was “>=2”. The “fold change (FC)” value (K562 [22]) was “>=2”, the “fold change (FC)” value (K562 [23]) was “>=2” and the “fold change (FC)” value (K562 [24]) was “>=2”. The “fold change (FC)” value (K562 [25]) was “>=2”, the “fold change (FC)” value (K562 [26]) was “>=2” and the “fold change (FC)” value (K562 [27]) was “>=2”. For the same compound, the “fold change (FC)” value (K562 [28]) was “>=2”.
